Sampled rows, rich in hits. Any-hit rate of the full collection: about 1.8%.
M5 antag – CHRM5 antagonism in calcium assay; P08912; CHO-hM5 cells, Fluo-8 calcium fluorescence, ACh EC80; inhibition, % at 3 µM; 360,000 tested, 0.59% active;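 active = inhibition above a per-plate cutoff, the mean of that plate's test compounds plus 3 SD, cut at about 27% in these data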
CHRM4 PAM – positive allosteric modulators of human muscarinic M4 receptor. P08173. CHO-K1 hM4/Gqi5, Fluo-8 calcium fluorescence, ACh EC20; 0% = ACh EC20, 100% = maximal ACh. activation, % at 3 µM. 360,000 tested, 0.4% active. AID 624126;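 active = activation above its plate's cutoff, the mean activation of sample wells plus 3 SD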
Target sequence (P08173 whole entry, looked up): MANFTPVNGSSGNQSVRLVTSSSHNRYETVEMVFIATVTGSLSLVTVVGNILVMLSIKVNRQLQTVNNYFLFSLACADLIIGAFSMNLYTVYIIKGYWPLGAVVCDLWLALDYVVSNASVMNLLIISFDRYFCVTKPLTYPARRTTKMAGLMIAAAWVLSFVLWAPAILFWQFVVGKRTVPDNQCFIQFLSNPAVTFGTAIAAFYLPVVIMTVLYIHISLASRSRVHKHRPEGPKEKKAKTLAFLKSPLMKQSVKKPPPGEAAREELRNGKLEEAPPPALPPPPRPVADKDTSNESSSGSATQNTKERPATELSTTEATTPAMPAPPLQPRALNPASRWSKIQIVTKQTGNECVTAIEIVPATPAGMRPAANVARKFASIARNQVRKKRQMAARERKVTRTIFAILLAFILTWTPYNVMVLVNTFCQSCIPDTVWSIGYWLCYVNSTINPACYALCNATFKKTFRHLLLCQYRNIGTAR
CHRM5 agonist – CHRM5 agonism in calcium assay. activation, % at 3 µM. CHO-K1 hM5 cells, Fluo-8 calcium fluorescence; 0% DMSO wells, 100% maximal acetylcholine response. P08912. AID 624037. 360,000 tested, 0.19% active;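 active = activation above the run's mean over test compounds plus 3 SD, cut at about 23% in these data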;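 also: signal is peak over basal fluorescence ratio across the kinetic read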
M4 ag – agonists of human muscarinic M4 receptor (CHRM4); P08173; CHO-K1 hM4/Gqi5, Fluo-8 calcium fluorescence; vehicle 0%, full acetylcholine response 100%; activation, % at 3 µM; 360,000 tested, 0.14% active; AID 624127;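 active = activation above the run mean over all test wells plus 3 SD, cut at about 32% in these data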;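 also: peak over basal fluorescence ratio per well then scaled between controls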
M5 PAM – potentiates acetylcholine response at human M5 receptor; CHO-K1 hM5, Fluo-8 calcium, ACh EC20 PAM; 0% = ACh EC20, 100% = ACh EC100; activation, % at 3 µM; AID 624038; 360,000 tested, 0.3% active;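 active = activation above the run cutoff, the mean activation of all test compounds plus 3 SD, cut at about 18% in these data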
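Measured by: Fluo-8 calcium fluorescence; material: human M5 receptor in CHO-K1 cells; schedule: Post-acetylcholine fluorescence recording 140 s; benchmarks: low control EC20 acetylcholine (0%), high control EC100 acetylcholine (100%); read-out: Max/basal fluorescence ratio as % of EC20–EC100 ACh window; compound: single dose, 3 µM nominal final test concentration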
M4 antag – blocks acetylcholine activation of human M4 receptor; 360,000 tested, 0.73% active; inhibition, % at 3 µM; P08173; AID 624125; CHO-hM4 cells, ACh EC80, Fluo-8 calcium fluorescence;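 active = inhibition above its plate's cutoff, the mean inhibition of sample wells plus 3 SD, cut at about 27% in these data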
Numbers stand for hits; – = inactive; + = active, no number; ! = not active in a repeat.

SMILES | M5 antag | CHRM4 PAM | CHRM5 agonist | M4 ag | M5 PAM | M4 antag
CCOC(=O)C1CCCN(c2c(C(=O)c3ccccc3)cnc3ccc(OC)cc23)C1 (configuration not stated) | – | – | 32 | – | – | –
COc1ccc2c(/C=N/NS(=O)(=O)c3ccc(C)cc3)c[nH]c2c1 | – | – | – | – | – | –
OCCNc1ncnc2c1ncn2[C@H]1CN(Cc2ccncc2)C[C@@H](CO)O1 | – | – | – | – | – | –
O=C(COC(=O)CCNS(=O)(=O)c1ccccc1)NC1CC1 | – | – | – | – | – | –
CN1C(=O)c2cccc3c(N(C)C)ccc(c23)C1=O | – | – | 41 | – | – | –
COc1ccc(-c2nc3c4ccccc4ccn3c2Cc2ccccc2)cc1OC | – | – | – | – | – | –
COc1ccccc1OCc1ccc(C(=O)N2CCCCC2)o1 | – | 34 | – | – | 22 | –
O=S(=O)(Nc1nc(SCc2ccc(Cl)cc2)n[nH]1)c1ccc(F)cc1 | – | – | – | – | 22 | –
CCc1ccc(N=Nc2ccc(O)c3[nH]cnc23)cc1 | 46 | – | 30 | 48 | – | 28
COc1ccc(C(=O)NC(=S)NNC(=O)c2ccccc2O)cc1 | – | – | – | – | – | –
O=C(NCc1cc(Cl)cc(Cl)c1)c1ccc2nc([C@H]3C[C@H](O)[C@@H](CO)O3)[nH]c2c1 | – | – | – | – | – | –
O=C(Oc1cccc(C(=S)N2CCOCC2)c1)c1ccc([N+](=O)[O-])cc1 | – | – | – | – | – | –
O=Cc1ccccc1Oc1ccccc1 | – | – | – | – | – | –
CCCCNC(=O)c1[nH]c(=O)cnc1-c1ccccc1 | – | – | – | – | – | –
CC1=CC(C)(C)NC(=S)N1c1cccc2cc(S(=O)(=O)O)ccc12 | 27.3 | – | – | – | – | –
CCN(CC)CCCNC(=O)C1c2ccccc2Oc2ccccc21 | 27.6 | – | – | – | – | –
Cc1cccc(C)c1N1C(=O)c2ccccc2NC(=O)C1C(=O)NCCOc1ccccc1 (configuration not stated) | – | – | – | – | – | –
CC[n+]1c(/C=C2\Sc3ccccc3N2C)ccc2cccc(C)c21 | 38.3 | – | – | – | – | –
Cc1[nH]c2ccccc2c1/C=N/NC(=O)c1cccc([N+](=O)[O-])c1 | – | – | – | – | – | –
CCOc1cccc(C2C(C(=O)c3cccs3)=C(O)C(=O)N2Cc2cccnc2)c1 (configuration not stated) | – | – | – | – | 29 | –
CC(C)C(=O)Nc1cccc(C(=O)N2CCCCC2C)c1 (configuration not stated) | – | – | – | – | 21.0 | –
COc1ccc(OCC(O)CN2CCC(CN3C(=O)c4cccc5cccc(c45)C3=O)CC2)cc1 (configuration not stated) | – | – | – | – | – | 27
Cc1cnc(NC(=O)CSc2ncc(-c3ccccc3)n2Cc2ccco2)s1 | – | – | 26 | – | – | –
Cc1ccc(CN2CCNC2=O)cc1 | – | 34 | – | – | – | –
O=C(NNC1CC(=O)N(c2ccc(Br)cc2)C1=O)c1ccco1 (configuration not stated) | – | – | – | – | – | –
SMILES | M5 antag | CHRM4 PAM | CHRM5 agonist | M4 ag | M5 PAM | M4 antag
CC1Nc2ncnc(N3CCOCC3)c2N(Cc2ccc(Cl)cc2)C1=O (configuration not stated) | – | – | – | – | – | –
Cc1ccccc1-c1csc(C(C)(O)c2ccc(F)c(F)c2)n1 (configuration not stated) | – | – | – | – | – | –
COc1ccc(C(=O)c2sc(Nc3cccc(OC)c3)c(C(=O)Nc3cccc(C)c3C)c2N)cc1 | – | – | – | – | – | –
COc1ccccc1-c1noc(CCC(=O)Nc2cc(C(F)(F)F)ccc2Cl)n1 | – | – | – | – | 19.2 | 31.2
COc1ccccc1/C=C/C=NC1C(=O)N(c2ccccc2)[N+](C)=C1C (configuration not stated) | – | – | – | – | – | –
CC1=CC(C)C(C[N+]2(C)CCCCC2)C(C)C1 (configuration not stated) | – | – | – | – | – | –
CCCCCCCC[n+]1cccc(C(=O)N(CC)CC)c1 | – | – | – | – | – | –
CC1CN(S(=O)(=O)c2cccc3nsnc23)CC(C)O1 (configuration not stated) | – | – | – | – | – | 27
O=[N+]([O-])c1ccc(N2CCN(C(=S)Nc3ccc(F)cc3F)CC2)cc1 | 34 | – | – | – | – | –
CC1=C(C)/C(=N\OS(=O)(=O)c2ccccc2)C=CC1=O | 30 | – | – | – | – | 67
COc1ccc(C2=Nc3ccccc3N(C(=O)c3ccc4c(c3)OCO4)C2C(=O)Nc2c(C)cccc2C)cc1 (configuration not stated) | – | – | – | – | – | –
O=C(CN1CCc2ccccc2C1)Nc1ccc(F)cc1 | – | – | – | – | – | –
CC(CCc1ccc(O)cc1)N1CCC(Oc2ccc(C(=O)N3CCCC3)cc2)CC1 (configuration not stated) | – | – | – | – | – | –
CN1CCN(c2ncnc3scc(-c4ccccc4Cl)c23)CC1 | 30 | – | – | – | – | –
CCN1CCN(C(=S)Nc2ccc3nc4n(c(=O)c3c2)CCCCC4)CC1 | – | 26.6 | – | – | – | –
O=C(c1ccccn1)N(Cc1ccco1)C1(C(=O)Nc2ccc(Br)cc2)CCCCC1 | – | – | – | – | – | –
O=C(COC(=O)C1CCC1)NCc1ccccc1 | – | 24 | – | – | – | –
COc1ccccc1N/C=C/c1onc(C)c1[N+](=O)[O-] | – | – | – | – | – | 40
O=c1cc(-c2ccccc2)oc2cc(O)ccc12 | – | – | – | – | – | –
Cc1ccc(NC(=O)C2=C(c3ccccc3)S(=O)(=O)CCS2(=O)=O)cc1 | – | – | – | – | – | 39.4
O=S(=O)(NCC(c1ccccc1)N1CCNCC1)c1ccc(Cl)cc1 (configuration not stated) | – | – | – | – | – | –
Nc1nc(N)c(N=O)c(Nc2cccc(Cl)c2)n1 | – | – | 45.4 | – | – | –
COc1ccc(C)cc1S(=O)(=O)N1CCN(C(=O)c2ncoc2-c2ccc(C)cc2)CC1 | – | – | – | – | – | –
CCC(C)(C)NC(=O)C(c1ccccn1)N(C(=O)c1csnn1)C1CCCCC1 (configuration not stated) | – | – | – | – | 23 | –

From PubChem BioAssay
